Source: ChEMBL document CHEMBL3232979, “Discovery of a novel series of orally active nociceptin/orphanin FQ (NOP) receptor antagonists based on a dihydrospiro(piperidine-4,7'-thieno[2,3-c]pyran) scaffold” (J Med Chem, 2014)
Active and inactive are the calls of the source. The rule behind the calls is not given here.

Legend:
Nociceptin receptor = Nociceptin receptor (Homo sapiens, UniProt P41146); test: Displacement of [3H]-nociceptin from human recombinant NOP receptor expressed in CHO cells after 60 mins by scintillation counting; assay type: cell-based
[1] = target: Delta-type opioid receptor (Homo sapiens, UniProt P41143); test: Displacement of [3H]-diprenorphine from human delta opioid receptor after 120 mins by cell based assay
Method in brief: (§1)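 Radioligand binding with [3H]-diprenorphine on membranes from CHO cells overexpressing recombinant human kappa, mu or delta opioid receptor; Ki determined.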

Mu-type opioid receptor = Mu-type opioid receptor (Homo sapiens, UniProt P35372); test: Displacement of [3H]-diprenorphine from human mu opioid receptor after 120 mins by cell based assay; method in brief: as §1
Rattus norvegicus [2] = test: Ex vivo receptor occupancy of NOP receptor in Sprague-Dawley rat brain at 10 mg/kg, po after 24 hrs by LC-MS/MS analysis; assay type: functional
Method in brief: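 Male Sprague-Dawley rats, 220–300 g, 12 h light:dark cycle, free chow and water. A single oral 10 mg/kg dose or oral vehicle was given. 24 h later, nonlabeled tracer was given as an iv tail-vein bolus at 3 μg/kg. Brain was taken 40 min after tracer (hypothalamus, striatum), homogenized in ACN with 0.1% formic acid, centrifuged, diluted with water and read by LC-MS/MS.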

[3] = target: Kappa-type opioid receptor (Homo sapiens, UniProt P41145); test: Displacement of [3H]-diprenorphine from human kappa opioid receptor after 120 mins by cell based assay; method in brief: as §1
[4] = Oral bioavailability in Sprague-Dawley rat at 3 mg/kg; assay type: ADME, organism-based; conditions: in vivo
Method in brief: (§2)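 Male Sprague-Dawley rats (n = 3 per treatment), fasted 4–24 h, dosed iv bolus at 1 mg/kg or po at 3 or 10 mg/kg in 20% (w/w) Captisol in 25 mM phosphate buffer pH 2. Arterial blood sampled 0–16 or 24 h into EDTA, and plasma protein-precipitated with internal standard. LC-MS/MS quantitation against plasma standard curve (1–50 000 ng/mL). Noncompartmental analysis. F = dnAUCpo/dnAUCiv.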

[5] = Volume of distribution in Sprague-Dawley rat at 1 mg/kg, iv; assay type: ADME, organism-based; parameters: dose 1 mg/kg, route intravenous; conditions: in vivo; method in brief: as §2
[6] = AUC (0 to infinity) in Sprague-Dawley rat at 3 mg/kg, po; assay type: ADME, organism-based; parameters: time infinity, dose 3 mg/kg, route oral; conditions: plasma; method in brief: as §2
[7] = Plasma elimination half life in Sprague-Dawley rat at 1 mg/kg, iv; assay type: ADME, organism-based; parameters: dose 1 mg/kg, route intravenous; conditions: read-out: beta t1/2 (converted); method in brief: as §2
[8] = Plasma clearance in Sprague-Dawley rat at 1 mg/kg, iv; assay type: ADME, organism-based; parameters: dose 1 mg/kg, route intravenous; method in brief: as §2
[9] = Metabolic stability in rat hepatic microsomes assessed as GSH-adduct formation; assay type: ADME, Liver, Microsome
Method in brief: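 GSH trapping: compounds incubated with rat hepatic microsomes and glutathione; metabolite profiling by LC/MS for GSH conjugates.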

[10] = Oral bioavailability in Sprague-Dawley rat at 10 mg/kg; assay type: ADME, organism-based; conditions: in vivo; method in brief: as §2
[11] = AUC (0 to infinity) in Sprague-Dawley rat at 10 mg/kg, po; assay type: ADME, organism-based; parameters: time infinity, dose 10 mg/kg, route oral; conditions: plasma; method in brief: as §2
Rattus norvegicus [12] = test: Reversal of Ro64-6198-incued hypothermia in po dosed Sprague-Dawley rat administered 60 mins before Ro64-6198 challenge measured after 120 mins; assay type: functional, organism-based
Method in brief: (§3)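 Male Sprague-Dawley rats, 225 g, housed 2 per cage, acclimated at least 90 min. Rectal temperature was taken, then oral gavage of vehicle or test compound (0.03, 0.1 or 0.3 mg/kg). A second temperature was taken at 60 min, then Ro64-6198 (6 mg/kg sc) or vehicle was given, and a third temperature 120 min later. Between-group ANOVA with Dunnett posthoc tests against vehicle and agonist controls.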

Rattus norvegicus [13] = test: Toxicity in Sprague-Dawley rat assessed as basal body temperature at 0.03 to 0.3 mg/kg, po after 60 mins; conditions: in vivo, 1 h
Rattus norvegicus [14] = test: Reversal of Ro64-6198-incued hypothermia in Sprague-Dawley rat at 0.1 to 0.3 mg/kg, po administered 60 mins before Ro64-6198 challenge measured after 120 mins; assay type: functional, organism-based; method in brief: as §3

Chain of Nociceptin receptor (P41146 whole entry): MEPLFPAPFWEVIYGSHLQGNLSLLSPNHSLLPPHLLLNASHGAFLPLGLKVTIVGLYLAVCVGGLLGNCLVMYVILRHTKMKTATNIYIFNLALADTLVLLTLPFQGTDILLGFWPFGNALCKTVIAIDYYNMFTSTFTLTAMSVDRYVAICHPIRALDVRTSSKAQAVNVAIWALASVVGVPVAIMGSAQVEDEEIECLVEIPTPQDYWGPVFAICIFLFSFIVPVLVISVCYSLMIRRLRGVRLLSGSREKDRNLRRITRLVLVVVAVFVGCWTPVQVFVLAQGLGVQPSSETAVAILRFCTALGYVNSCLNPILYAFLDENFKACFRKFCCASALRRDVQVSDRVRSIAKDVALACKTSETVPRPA
Chain of Kappa-type opioid receptor (P41145 whole entry): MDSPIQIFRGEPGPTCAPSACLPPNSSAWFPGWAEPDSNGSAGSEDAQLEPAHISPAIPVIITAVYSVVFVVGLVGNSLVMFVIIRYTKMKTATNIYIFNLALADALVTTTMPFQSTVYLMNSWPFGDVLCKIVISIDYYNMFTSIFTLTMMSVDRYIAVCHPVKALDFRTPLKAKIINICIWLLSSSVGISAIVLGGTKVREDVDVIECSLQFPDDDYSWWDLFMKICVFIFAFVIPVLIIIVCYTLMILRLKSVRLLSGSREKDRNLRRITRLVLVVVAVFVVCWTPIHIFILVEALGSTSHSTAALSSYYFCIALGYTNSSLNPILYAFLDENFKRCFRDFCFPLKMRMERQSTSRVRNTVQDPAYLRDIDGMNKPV
Chain of Mu-type opioid receptor (P35372 whole entry): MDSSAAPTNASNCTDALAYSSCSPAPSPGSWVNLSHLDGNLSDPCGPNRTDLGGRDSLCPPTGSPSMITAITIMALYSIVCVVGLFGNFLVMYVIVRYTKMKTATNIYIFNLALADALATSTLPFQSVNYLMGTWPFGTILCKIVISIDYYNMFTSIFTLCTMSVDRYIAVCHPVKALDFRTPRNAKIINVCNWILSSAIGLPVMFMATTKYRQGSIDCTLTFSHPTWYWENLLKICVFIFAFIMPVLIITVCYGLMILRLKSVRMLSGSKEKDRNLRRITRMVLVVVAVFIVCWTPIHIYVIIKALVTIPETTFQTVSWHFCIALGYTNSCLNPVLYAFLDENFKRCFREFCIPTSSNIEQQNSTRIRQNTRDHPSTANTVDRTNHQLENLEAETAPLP
Chain of Delta-type opioid receptor (P41143 whole entry): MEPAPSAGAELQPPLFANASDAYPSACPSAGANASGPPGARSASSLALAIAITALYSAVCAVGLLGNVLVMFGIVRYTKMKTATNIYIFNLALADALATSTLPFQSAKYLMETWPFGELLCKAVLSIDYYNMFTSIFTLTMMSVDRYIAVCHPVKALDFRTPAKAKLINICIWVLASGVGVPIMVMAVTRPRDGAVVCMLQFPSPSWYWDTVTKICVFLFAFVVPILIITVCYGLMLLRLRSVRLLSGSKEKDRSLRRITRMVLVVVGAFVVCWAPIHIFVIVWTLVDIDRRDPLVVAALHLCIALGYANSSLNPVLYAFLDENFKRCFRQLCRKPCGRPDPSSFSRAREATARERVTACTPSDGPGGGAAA

## COCc1cccnc1-n1cc(CN2CCC3(CC2)OCCc2cc(Cl)sc23)c(C)n1
Nociceptin receptor
  Ki: 0.0908 nM

## Cc1nn(-c2ncccc2-c2ncc[nH]2)cc1CN1CCC2(CC1)OCC(F)(F)c1cc(Cl)sc12
[1]
  Ki: > 375 nM
Mu-type opioid receptor
  Ki: > 375 nM
Nociceptin receptor
  Ki: 0.0916 nM
Rattus norvegicus [2]
  Occ: 88%
[3]
  Ki: > 375 nM

## Cc1nn(-c2ncccc2F)cc1CN1CCC2(CC1)OCC(F)(F)c1cc(Cl)sc12.O=C(O)C(O)C(O)C(=O)O
[4]
  bioavailability: 62%
[5]
  Vd: 13.6 L/kg
[1]
  Ki: > 375 nM
[6]
  AUC(0-inf): 1820 ng·h/mL
[7]
  half-life: 12.1 h
Mu-type opioid receptor
  Ki: > 375 nM
Nociceptin receptor
  Ki: 0.176 nM
[8]
  clearance: 19.8 mL/min/kg
Rattus norvegicus [2]
  Occ: 55%
[3]
  Ki: > 375 nM

## Cc1nn(-c2ncccc2F)cc1CN1CCC2(CC1)OCCc1cc(F)sc12
Nociceptin receptor
  Ki: 0.139 nM

## COCc1cccnc1-n1cc(CN2CCC3(CC2)OCC(F)(F)c2cc(Cl)sc23)c(C)n1.O=C(O)C(O)C(O)C(=O)O
[1]
  Ki: > 375 nM
Mu-type opioid receptor
  Ki: > 375 nM
Nociceptin receptor
  Ki: 0.185 nM
[9]
  Stability: Stable
Rattus norvegicus [2]
  Occ: 90%
[3]
  Ki: > 375 nM

## CNCc1cccc(F)c1-n1cc(CN2CCC3(CC2)OCC(F)(F)c2cc(Cl)sc23)c(C)n1.O=C(O)C(O)C(O)C(=O)O
[1]
  Ki: > 375 nM
Mu-type opioid receptor
  Ki: > 375 nM
Nociceptin receptor
  Ki: 0.097 nM
Rattus norvegicus [2]
  Occ: 100%
[3]
  Ki: > 375 nM

## Cc1nn(-c2ncccc2CN(C)C)cc1CN1CCC2(CC1)OCC(F)(F)c1cc(Cl)sc12.O=C(O)C(O)C(O)C(=O)O
[1]
  Ki: > 375 nM
Mu-type opioid receptor
  Ki: > 375 nM
Nociceptin receptor
  Ki: 0.371 nM
Rattus norvegicus [2]
  Occ: 72%
[3]
  Ki: > 375 nM

## Cc1nn(-c2c(F)cccc2CO)cc1CN1CCC2(CC1)OCC(F)(F)c1cc(Cl)sc12.O=C(O)C(O)C(O)C(=O)O
[10]
  bioavailability: 51%
[5]
  Vd: 12.7 L/kg
[1]
  Ki: > 375 nM
[7]
  half-life: 3.9 h
Mu-type opioid receptor
  Ki: > 375 nM
Nociceptin receptor
  Ki: 0.114 nM
[8]
  clearance: 60.5 mL/min/kg
Rattus norvegicus [2]
  Occ: 87%
[3]
  Ki: > 375 nM
[11]
  AUC(0-inf): 1280 ng·h/mL

## Cc1nn(-c2c(F)cccc2C(N)=O)cc1CN1CCC2(CC1)OCCc1cc(F)sc12
Nociceptin receptor
  Ki: 0.0954 nM

## Cc1nn(-c2c(F)cccc2F)cc1CN1CCC2(CC1)OCCc1cc(F)sc12
Nociceptin receptor
  Ki: 0.0711 nM

## Cc1nn(-c2c(F)cccc2CN(C)C)cc1CN1CCC2(CC1)OCCc1cc(F)sc12
Nociceptin receptor
  Ki: 0.0648 nM

## Cc1nn(-c2c(F)cccc2CN(C)C)cc1CN1CCC2(CC1)OCC(F)(F)c1cc(Cl)sc12.O=C(O)C(O)C(O)C(=O)O
[1]
  Ki: > 375 nM
Mu-type opioid receptor
  Ki: > 375 nM
Nociceptin receptor
  Ki: 0.145 nM
Rattus norvegicus [2]
  Occ: 97%
[3]
  Ki: > 375 nM

## COCc1cccnc1-n1cc(CN2CCC3(CC2)OCCc2cc(F)sc23)c(C)n1
Nociceptin receptor
  Ki: 0.0939 nM

## Cc1nn(-c2c(F)cccc2CN(C)C)cc1CN1CCC2(CC1)OCCc1cc(Cl)sc12
Nociceptin receptor
  Ki: 0.122 nM

## Cc1nn(-c2ncccc2CO)cc1CN1CCC2(CC1)OCC(F)(F)c1cc(Cl)sc12.O=C(O)C(O)C(O)C(=O)O
[10]
  bioavailability: 57%
[5]
  Vd: 5.3 L/kg
Rattus norvegicus [12]
  Activity: Dose-dependent effect
[1]
  Ki: > 375 nM
[7]
  half-life: 3.8 h
Mu-type opioid receptor
  Ki: > 375 nM
Nociceptin receptor
  Ki: 0.105 nM
[8]
  clearance: 23.9 mL/min/kg
Rattus norvegicus [13]
  Activity: Non-toxic
Rattus norvegicus [2]
  Occ: 62%
Rattus norvegicus [14]
  Activity: Active
[3]
  Ki: > 375 nM
[11]
  AUC(0-inf): 4100 ng·h/mL

## Cc1nn(-c2c(F)cccc2F)cc1CN1CCC2(CC1)OCC(F)(F)c1cc(Cl)sc12.O=C(O)C(O)C(O)C(=O)O
[4]
  bioavailability: 49%
[5]
  Vd: 28.2 L/kg
[1]
  Ki: > 375 nM
[6]
  AUC(0-inf): 438 ng·h/mL
[7]
  half-life: 10.8 h
Mu-type opioid receptor
  Ki: > 375 nM
Nociceptin receptor
  Ki: 0.172 nM
[8]
  clearance: 52.9 mL/min/kg
Rattus norvegicus [2]
  Occ: 49%
[3]
  Ki: > 375 nM
